Laboratory results published in ChEMBL document CHEMBL4229494, “Novel tertiary sulfonamides as potent anti-cancer agents” (Bioorg Med Chem, 2018).
Values after ≈ are worked out from the molar mass of the structure shown.

Key:
[1] = Inhibition of Wnt3A-induced Wnt transcription (unknown origin) expressed in HEK293 cells coexpressing TK-driven Rluc after 20 to 22 hrs by super-top flash reporter gene assay; assay type: cell-based; conditions: Homo sapiens
Method in brief: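 HEK-293 cells (DMEM, 10% FBS) were co-transfected with Super(8x)TOPflash, a Wnt3A expression vector and TK-driven Renilla luciferase. After 8 h at 37 °C, 5% CO2, cells were seeded at 25,000/well and treated at 1.6, 8, 40, 200, 1000 or 5000 nM, or with DMSO, for 20-22 h in triplicate. Firefly/Renilla luminescence was taken relative to DMSO, and IC50 was found by nonlinear regression.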

MCF7 [2] = assay: Induction of apoptosis in human MCF7 cells after 24 hrs by caspase-Glo 3/7 reagent based luminescence assay; assay type: functional, cell-based; conditions: MCF7, 24 h
Method in brief: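 MCF-7 cells were plated at 25,000/well (DMEM, 10% FBS) and grown 24 h, then treated at 1.6 nM–5 µM or with DMSO for 24 h. Caspase 3/7 activity was read by Caspase-Glo 3/7 luminescence. Triplicate signals relative to DMSO were analysed by nonlinear regression.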

MDA-MB-231 = assay: Antiproliferative activity against human MDA-MB-231 cells after 24 hrs by SYBR green dye based fluorescence assay; assay type: functional, cell-based; conditions: MDA-MB-231, 24 h
Method in brief: (§1)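 Cells were plated at 500/well in DMEM/10% FBS and allowed to attach for 24 h at 37 °C, 5% CO2. They were then exposed to 1.6 nM–5 µM or DMSO. One plate was harvested every 24 h over 7 days and frozen at -20 °C. DNA was quantified by SYBR Green fluorescence (Ex495/Em535). Triplicate values relative to DMSO went to nonlinear regression for IC50.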

MCF7 [3] = assay: Antiproliferative activity against human MCF7 cells after 24 hrs by SYBR green dye based fluorescence assay; assay type: functional, cell-based; conditions: MCF7, 24 h; method in brief: as §1
[4] = Lipophilicity, log D of the compound at pH 3; assay type: physicochemical; conditions: buffer
[5] = Solubility of the compound; assay type: physicochemical
[6] = Lipophilicity, log D of the compound at pH 7; assay type: physicochemical; conditions: buffer

IC50 [1] | EC50 (MCF7 [2]) | IC50 (MDA-MB-231) | IC50 (MCF7 [3]) | logD [4] | solubility [5] | logD [6] | SMILES
18 nM | 5 nM | 13 nM | 7 nM |  |  |  | CN1CCN(S(=O)(=O)c2ccc(N3CCC=N3)cc2)c2ccccc21
9 nM |  |  |  | 3.3 | 23.1 µM (≈ 8.9 µg/mL) | 3.6 | CC1CN(C)c2ccccc2N1S(=O)(=O)c1ccc(N2CCCC2=O)cc1 (racemic)
> 5000 nM | > 5000 nM | > 5000 nM | > 5000 nM |  |  |  | O=S(=O)(c1ccc(-n2cncn2)cc1)N1CCCc2ccccc21
17 nM | 46 nM | 14 nM | 14 nM | 2.9 | 69.6 µM (≈ 27.9 µg/mL) | 3 | COc1ccc2c(c1)N(C)CCN2S(=O)(=O)c1ccc(N2CCCC2=O)cc1
634 nM |  |  |  |  |  |  | O=C1CCCN1c1ccc(S(=O)(=O)N2CCc3ccccc3C2)cc1

The next lines start with the compound.

SMILES | IC50 [1] | EC50 (MCF7 [2]) | IC50 (MDA-MB-231) | IC50 (MCF7 [3]) | logD [4] | solubility [5] | logD [6]
O=C1CCCN1c1ccc(S(=O)(=O)N2CCCC3CCCCC32)cc1 (stereo not given) | > 5000 nM |  |  |  |  |  | 
O=C1CCCN1c1ccc(S(=O)(=O)N2CCCc3ncccc32)cc1 | > 5000 nM |  |  |  |  |  | 
COc1ccc2c(c1)CCCN2S(=O)(=O)c1ccc(N2CCCC2=O)cc1 | 6 nM | 16 nM | 20 nM | 25 nM |  |  | 
O=C1CCCN1c1ccc(S(=O)(=O)Nc2cccc3ccccc23)cc1 | > 5000 nM |  |  |  |  |  | 
O=C1CCCN1c1ccc(S(=O)(=O)N2CCCc3ccccc32)cc1 | 25 nM | 23 nM | 15 nM | 17 nM | 2.5 | 7.8 µM (≈ 2.78 µg/mL) | 2.5
O=S(=O)(c1ccc(N2CCCC2)cc1)N1CCCc2ccccc21 | 20 nM |  |  |  | 3.6 | < 0.5 µM | 3.7
CC1CCc2ccccc2N1S(=O)(=O)c1ccc(N2CCCC2=O)cc1 (racemic) | 11 nM |  |  |  |  |  | 
O=C1CCCN1c1ccc(S(=O)(=O)N2CCCc3cc(C(F)(F)F)ccc32)cc1 | 54 nM |  |  |  |  |  | 
O=C1CCCN1c1ccc(S(=O)(=O)N2CCNc3ccccc32)cc1 | > 5000 nM |  |  |  |  |  | 
O=C1CCCN1c1ccc(S(=O)(=O)N2CCCc3cc(Cl)ccc32)cc1 | 13 nM |  |  |  | 3.1 | 2.9 µM (≈ 1.13 µg/mL) | 3.1
